According to ChEMBL document CHEMBL1144871, “Synthesis of substituted 6-anilinouracils and their inhibition of DNA polymerase IIIC and Gram-positive bacterial growth” (J Med Chem, 2003):
Values after ≈ are worked out from the molar mass of the structure shown.

Tests used:
Escherichia coli = test: Antibacterial activity against Escherichia coli was determined; type: functional
Outline: (§1)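 Broth microdilution MIC. Log-phase cultures grown in Luria broth; wells seeded from stocks at (3-7) × 10⁵ CFU/mL. DMSO stocks diluted 2-fold to five concentrations, 20 to 1.25 µg/mL, plus untreated control; 1% DMSO final in all wells. Duplicate assays, 37 °C for 16 to 24 h, growth read as OD600. MIC taken as lowest concentration preventing growth, averaged.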

[1] = target: DNA polymerase III PolC-type (Bacillus subtilis (strain 168), UniProt P13267); test: Inhibitory activity against DNA polymerase IIIC from Bacillus subtilis was determined
Chain of DNA polymerase III PolC-type (P13267 whole entry, the tested form may be a part): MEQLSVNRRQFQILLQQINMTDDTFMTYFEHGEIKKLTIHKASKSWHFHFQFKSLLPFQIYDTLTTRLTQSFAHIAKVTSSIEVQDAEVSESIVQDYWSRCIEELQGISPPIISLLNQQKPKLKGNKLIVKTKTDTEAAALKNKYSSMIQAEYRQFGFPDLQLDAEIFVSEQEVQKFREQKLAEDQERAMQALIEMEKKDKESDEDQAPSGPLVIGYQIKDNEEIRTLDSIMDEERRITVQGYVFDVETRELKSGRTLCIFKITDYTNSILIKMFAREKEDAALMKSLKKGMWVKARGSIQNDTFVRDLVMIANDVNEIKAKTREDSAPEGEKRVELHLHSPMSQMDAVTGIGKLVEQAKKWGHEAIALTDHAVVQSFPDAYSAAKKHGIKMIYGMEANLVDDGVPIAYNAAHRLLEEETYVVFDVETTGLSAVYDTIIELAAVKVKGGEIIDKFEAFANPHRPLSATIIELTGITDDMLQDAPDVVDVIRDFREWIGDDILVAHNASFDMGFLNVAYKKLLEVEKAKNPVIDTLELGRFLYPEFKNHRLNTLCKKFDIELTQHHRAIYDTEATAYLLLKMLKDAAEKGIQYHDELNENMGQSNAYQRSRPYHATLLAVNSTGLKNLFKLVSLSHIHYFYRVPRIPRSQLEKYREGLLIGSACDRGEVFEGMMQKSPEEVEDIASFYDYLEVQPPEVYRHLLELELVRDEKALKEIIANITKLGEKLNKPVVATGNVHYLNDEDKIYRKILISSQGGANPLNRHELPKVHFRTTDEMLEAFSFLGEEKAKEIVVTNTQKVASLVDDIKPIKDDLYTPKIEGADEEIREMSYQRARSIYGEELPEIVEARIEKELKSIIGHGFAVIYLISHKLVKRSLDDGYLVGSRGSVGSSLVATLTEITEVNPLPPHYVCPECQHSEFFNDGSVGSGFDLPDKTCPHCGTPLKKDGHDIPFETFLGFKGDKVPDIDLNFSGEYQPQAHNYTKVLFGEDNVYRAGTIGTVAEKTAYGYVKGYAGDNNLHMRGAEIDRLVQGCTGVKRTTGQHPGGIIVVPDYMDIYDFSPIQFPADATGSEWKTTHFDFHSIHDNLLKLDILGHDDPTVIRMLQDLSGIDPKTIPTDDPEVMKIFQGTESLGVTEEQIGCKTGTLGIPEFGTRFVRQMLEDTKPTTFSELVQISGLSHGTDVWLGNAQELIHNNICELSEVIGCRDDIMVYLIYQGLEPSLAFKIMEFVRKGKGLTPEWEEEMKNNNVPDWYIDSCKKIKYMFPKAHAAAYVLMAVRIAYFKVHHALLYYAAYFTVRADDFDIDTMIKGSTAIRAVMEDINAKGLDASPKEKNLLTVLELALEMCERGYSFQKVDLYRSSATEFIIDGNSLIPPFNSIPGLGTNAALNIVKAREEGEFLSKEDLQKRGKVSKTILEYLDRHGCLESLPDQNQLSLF
Outline: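 Homogeneous recombinant B. subtilis pol IIIC, 0.025-0.06 units, added to buffered Mg²⁺/DTT/glycerol mix with dATP, dCTP, dTTP, [³H]dTTP and activated calf thymus DNA, no dGTP ("truncated" assay). Compound serial dilutions in DMSO added before enzyme. 10 min at 30 °C, TCA-pyrophosphate stop, acid-precipitated DNA filtered and scintillation counted. Apparent Ki read directly; duplicates.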

Staphylococcus aureus [2] = test: Antibacterial activity against Staphylococcus aureus(smith) was determined; type: functional
Enterococcus faecalis [3] = test: Antibacterial activity against Enterococcus faecalis was determined; type: functional
Outline: (§2)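 MIC by broth microdilution. Log-phase cultures in Luria broth, seeded at (3-7) × 10⁵ CFU/mL stocks. Compound from DMSO stock, 2-fold serial dilutions giving five concentrations from 20 to 1.25 µg/mL, final 1% DMSO, with untreated and DMSO controls. Duplicate assays, 37 °C for 16 to 24 h, growth read as OD 600 nm. MIC is the averaged lowest concentration preventing growth.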

Staphylococcus aureus [4] = test: Antibacterial activity against Staphylococcus aureus was determined; type: functional
Bacillus subtilis = test: Antibacterial activity against Bacillus subtilis was determined; type: functional
Enterococcus faecium = test: Antibacterial activity against Enterococcus faecium was determined; type: functional, enterococcus fecium; outline: as §1
Staphylococcus aureus [5] = test: Antibacterial activity against methicillin-resistant strain of Staphylococcus aureus(MRSA B42876) was determined; type: functional; outline: as §2
Enterococcus faecalis [6] = test: Antibacterial activity against vancomycin-resistant strain of Enterococcus faecalis(VRE) was determined; type: functional; outline: as §2

Structure (SMILES)	MIC (Escherichia coli) [µg/mL]	Ki [1] [nM]	MIC (Staphylococcus aureus [2]) [µg/mL]	MIC (Enterococcus faecalis [3]) [µg/mL]	MIC (Staphylococcus aureus [4]) [µg/mL]	MIC (Bacillus subtilis) [µg/mL]	MIC (Enterococcus faecium) [µg/mL]	MIC (Staphylococcus aureus [5]) [µg/mL]	MIC (Enterococcus faecalis [6]) [µg/mL]
CCc1cc(Nc2cc(=O)n(CCCCN)c(=O)[nH]2)ccc1C.Cl	> 20	62							
CCc1cc(Nc2cc(=O)n(CCCCN3CCNCC3)c(=O)[nH]2)ccc1C.Cl.Cl	> 20	30	> 20	> 20	> 20	20	> 20		
CCOC(=O)CC1CN(CCCCn2c(=O)cc(Nc3ccc(C)c(CC)c3)[nH]c2=O)CCO1 (stereo unspecified)	> 20	26	20 (≈ 42.3 µM)	> 20	20 (≈ 42.3 µM)	5 (≈ 10.6 µM)	10 (≈ 21.2 µM)	20 (≈ 42.3 µM)	
CCc1cc(Nc2cc(=O)n(CCCCI)c(=O)[nH]2)ccc1C	> 20	140	> 20	> 20	> 20	> 20	> 20		
COCCCCn1c(=O)cc(Nc2ccc(C)c(C(C)Cl)c2)[nH]c1=O (stereo unspecified)	> 20	6470	> 20	> 20	> 20	> 20	> 20		
COCCCCn1c(=O)cc(Nc2ccc(C)c(I)c2)[nH]c1=O	> 20	310	5 (≈ 11.6 µM)	10 (≈ 23.3 µM)	10 (≈ 23.3 µM)	5 (≈ 11.6 µM)	10 (≈ 23.3 µM)	5 (≈ 11.6 µM)	5 (≈ 11.6 µM)
CCc1cc(Nc2cc(=O)n(CCCCN3CCOCC3)c(=O)[nH]2)ccc1C	> 20								
O=C(O)c1cn(C2CC2)c2cc(N3CCNCC3)c(F)cc2c1=O [CIPROFLOXACIN]	0.313 (≈ 0.945 µM)								20 (≈ 60.4 µM)
COCCCCn1c(=O)cc(Nc2ccc(C)c(Br)c2)[nH]c1=O	> 20	129	2.5 (≈ 6.54 µM)	5 (≈ 13.1 µM)	5 (≈ 13.1 µM)	2.5 (≈ 6.54 µM)	5 (≈ 13.1 µM)	5 (≈ 13.1 µM)	2.5 (≈ 6.54 µM)
COCCCCn1c(=O)cc(Nc2ccc(C)c(CO)c2)[nH]c1=O	> 20	20000	> 20	> 20	> 20	> 20	> 20		
CCc1cc(Nc2cc(=O)n(CCCCN3CCC(O)(c4ccccc4)CC3)c(=O)[nH]2)ccc1C	> 20	67	20 (≈ 42 µM)	20 (≈ 42 µM)	20 (≈ 42 µM)	20 (≈ 42 µM)	10 (≈ 21 µM)	20 (≈ 42 µM)	10 (≈ 21 µM)
CCc1cc(Nc2cc(=O)n(CCCCO)c(=O)[nH]2)ccc1C	> 20	63					2.5 (≈ 7.88 µM)		2.5 (≈ 7.88 µM)
CCOC1CN(CCCCn2c(=O)cc(Nc3ccc(C)c(CC)c3)[nH]c2=O)CCO1 (stereo unspecified)	> 20	43	20 (≈ 46.5 µM)	10 (≈ 23.2 µM)	10 (≈ 23.2 µM)	2.5 (≈ 5.81 µM)	20 (≈ 46.5 µM)	20 (≈ 46.5 µM)	10 (≈ 23.2 µM)
CN[C@H](CC(C)C)C(=O)N[C@H]1C(=O)N[C@@H](CC(N)=O)C(=O)N[C@H]2C(=O)N[C@H]3C(=O)N[C@H](C(=O)N[C@H](C(=O)O)c4cc(O)cc(O)c4-c4cc3ccc4O)[C@H](O)c3ccc(c(Cl)c3)Oc3cc2cc(c3O[C@@H]2O[C@H](CO)[C@@H](O)[C@H](O)[C@H]2O[C@H]2C[C@](C)(N)[C@H](O)[C@H](C)O2)Oc2ccc(cc2Cl)[C@H]1O [VANCOMYCIN]	> 20								> 20
COCCCCn1c(=O)cc(Nc2ccc(C)c(C(C)O)c2)[nH]c1=O (stereo unspecified)	> 20	2100	> 20	> 20	> 20	> 20	> 20		
COCCCCn1c(=O)cc(Nc2ccc(C)c(Cl)c2)[nH]c1=O	> 20	42	5 (≈ 14.8 µM)	5 (≈ 14.8 µM)	10 (≈ 29.6 µM)	< 1.25	5 (≈ 14.8 µM)	> 20	5 (≈ 14.8 µM)
CCc1cc(Nc2cc(=O)n(CCCCOC)c(=O)[nH]2)ccc1C	> 20	88							2.5 (≈ 7.54 µM)
COCCCCn1c(=O)cc(NCc2ccc(Cl)c(Cl)c2)[nH]c1=O	> 20	80	5 (≈ 13.4 µM)	5 (≈ 13.4 µM)	10 (≈ 26.9 µM)	3.75 (≈ 10.1 µM)	5 (≈ 13.4 µM)	20 (≈ 53.7 µM)	5 (≈ 13.4 µM)
